The source made the active and inactive calls. No cut-off for these calls is given here.
Columns and labels:
[1] = AUC (0 to infinity) in BALB/c mouse at 5 mg/kg, po measured for 0.83 to 24 hrs by LC-MS/MS analysis; format: ADME, organism-based; set-up: time upper 24 hrs, dose 5 mg/kg, time lower 0.83 hrs, route po; conditions: in vivo
[2] = Stability in SGF assessed as compound remaining measured upto 6 hrs by RP-UHPLC analysis; format: ADME; conditions: simulated gastric fluid (SGF), read-out: Stability
Calvarial osteoblast [3] = experiment: Induction of osteogenesis in BALB/c mouse calvarial osteoblast cells assessed as increase in type-1 col mRNA level at 1 to 100 pM by qPCR analysis; format: functional, cell-based; conditions: Calvaria, dose 1-100 pM
In short: (§1)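 BALB/c calvarial osteoblasts treated at 1 pM and 100 pM; RNA isolated, cDNA synthesized and RUNX2 and type 1 col transcripts measured by PCR.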

[4] = Induction of osteogenesis in BALB/c mouse MSC cells assessed as increase in mineral nodule formation at 0.001 nM treated for 21 days with compound refreshment for every 48 hrs by Alizarin red S staining based analysis relative to control; format: functional; conditions: time 21 day
In short: (§2)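 Bone marrow cells were flushed from the long bones of 6–8-week-old BALB/c mice and seeded at 2 × 10⁶ per well. Medium: 10% FBS, 100 nM dexamethasone, 50 μg mL⁻¹ ascorbic acid and 10 mM β-glycerophosphate. Compound and medium were renewed every 48 h for 21 days. Cells were fixed in 4% paraformaldehyde and stained with Alizarin red (pH 4.2). Stain was eluted with 10% cetylpyridinium chloride for 1 h and read at 595 nm versus control.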

Calvarial osteoblast [5] = experiment: Induction of cell proliferation of BALB/c mouse calvarial osteoblast cells at 0.001 nM incubated for 48 hrs by MTT assay relative to control; format: functional, Calvaria
In short: (§3)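 Primary calvarial osteoblasts from 1–2-day-old neonatal BALB/c pups, released by dispase/collagenase digestion and grown in α-MEM with 10% FBS. Seeded at 2 × 10³ cells per well, treated after 24 h for 48 h in α-MEM with 5% FBS, 10 mM β-glycerophosphate and 50 μg mL⁻¹ ascorbic acid. MTT added for 4 h at 37 °C, formazan dissolved in DMSO, absorbance read at 570 nm versus untreated cells.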

Mus musculus [6] = experiment: Induction of osteogenesis in BALB/c mouse model of drill hole defect at femur mid-diaphysis assessed as increase in type-1 col mRNA level at 5 to 10 mg/kg, po for 12 days by qPCR analysis; format: functional, organism-based; conditions: dose 5-10 mg/kg, time 12.0 day
Calvarial osteoblast [7] = experiment: Induction of cell proliferation of BALB/c mouse calvarial osteoblast cells at 10 nM incubated for 48 hrs by MTT assay relative to control
Calvarial osteoblast [8] = experiment: Induction of osteogenesis in BALB/c mouse calvarial osteoblast cells assessed as increase in RUNX2 level at 1 to 100 pM incubated for 48 hrs by Western blot analysis; format: functional, cell-based; conditions: Calvaria, dose 1-100 pM
In short: (§4)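 Calvarial osteoblasts seeded at 10⁶ per well, treated after 24 h at 1 pM and 100 pM for 48 h. Lysed with protease and phosphatase inhibitors, protein by BCA; 30 μg resolved by SDS-PAGE, PVDF transfer, 5% BSA block. Primary antibodies to BMP2, SMAD1, phospho-SMAD1, RUNX2, type I col (1:1000) overnight at 4 °C; β-actin loading control; HRP chemiluminescence and densitometry.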

[9] = Half life in BALB/c mouse at 5 mg/kg, po measured for 0.83 to 24 hrs by LC-MS/MS analysis; format: ADME, organism-based; conditions: in vivo, time 0.83-24 hrs
Calvarial osteoblast [10] = experiment: Induction of osteogenesis in BALB/c mouse calvarial osteoblast cells assessed as increase in phosphorylated SMAD1 level at 1 to 100 pM incubated for 48 hrs by Western blot analysis; format: functional, cell-based; conditions: Calvaria, dose 1-100 pM; in short: as §4
Calvarial osteoblast [11] = experiment: Cytotoxicity in BALB/c mouse calvarial osteoblast cells at 0.001 to 1000 nM incubated for 48 hrs by MTT assay; format: toxicity, cell-based, Calvaria; conditions: 1 µM, dose 0.001-1000 nM
In short: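 Primary calvarial osteoblasts from 1–2 day old BALB/c pups (collagenase/dispase digests, α-MEM with 10% FBS) seeded at 2 × 10³ per well. MTT added for 4 h at 37 °C, formazan dissolved in DMSO, absorbance read at 570 nm.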

Calvarial osteoblast [12] = experiment: Induction of osteogenesis in BALB/c mouse calvarial osteoblast cells assessed as increase in RUNX mRNA level at 1 to 100 pM by qPCR analysis; format: functional, cell-based; conditions: Calvaria, dose 1-100 pM; in short: as §1
[13] = Stability in BALB/c mouse plasma assessed as compound remaining measured upto 6 hrs by RP-UHPLC analysis; format: ADME, cell-free; conditions: read-out: Stability
[14] = Volume of distribution in BALB/c mouse at 5 mg/kg, po measured for 0.83 to 24 hrs by LC-MS/MS analysis; format: ADME, organism-based; conditions: in vivo, time 0.83-24 hrs
[15] = Cmax in BALB/c mouse at 5 mg/kg, po measured for 0.83 to 24 hrs by LC-MS/MS analysis; format: ADME, organism-based; set-up: time 0.83-24 hrs, dose 5 mg/kg, route po; conditions: in vivo
Calvarial osteoblast [16] = experiment: Induction of osteogenesis in BALB/c mouse calvarial osteoblast cells assessed as increase in type-1 col level at 1 to 100 pM incubated for 48 hrs by Western blot analysis; format: functional, cell-based; conditions: Calvaria, dose 1-100 pM; in short: as §4
Mus musculus [17] = experiment: Induction of osteogenesis in BALB/c mouse model of drill hole defect at femur mid-diaphysis assessed as increase in extracellular matrix deposition at 1 to 10 mg/kg, po for 12 days by H and E staining based analysis; format: functional, organism-based; conditions: dose 1-10 mg/kg, time 12.0 day
In short: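 Drill-hole femur defect, female BALB/c mice, oral dosing 1–10 mg kg⁻¹ for 12 days. Injury-site tissue fixed 48 h in 4% paraformaldehyde, 48 h in 70% isopropanol, decalcified, paraffin-embedded; 5 μm transverse sections stained with H&E and imaged by bright-field microscopy.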

Mus musculus [18] = experiment: Induction of osteogenesis in BALB/c mouse model of drill hole defect at femur mid-diaphysis assessed as increase in trabecular thickness at 5 to 10 mg/kg, po for 12 days by micro-CT analysis; format: functional, organism-based; conditions: dose 5-10 mg/kg, time 12.0 day
In short: (§5)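 Female BALB/c mice, 8–9 weeks, given a drill-hole defect at femur mid-diaphysis under intraperitoneal ketamine (45 mg kg⁻¹)/xylazine (5 mg kg⁻¹); ten per group. Oral dosing at 1, 5 or 10 mg kg⁻¹ began the day after injury for 12 days; PTH 20 μg kg⁻¹ per day as reference. Defect region scanned by μCT for BV/TV, Tb.Th and Tb.N.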

Calvarial osteoblast [19] = experiment: Induction of osteogenesis in BALB/c mouse calvarial osteoblast cells assessed as increase in SMAD1 level at 1 to 100 pM incubated for 48 hrs by Western blot analysis; format: functional, cell-based; conditions: Calvaria, dose 1-100 pM; in short: as §4
[20] = Tmax in BALB/c mouse at 5 mg/kg, po measured for 0.83 to 24 hrs by LC-MS/MS analysis; format: ADME, organism-based; conditions: in vivo, time 0.83-24 hrs
[21] = Induction of osteogenesis in BALB/c mouse MSC cells assessed as increase in mineral nodule formation at 0.1 nM treated for 21 days with compound refreshment for every 48 hrs by Alizarin red S staining based analysis relative to control; format: functional; conditions: time 21 day; in short: as §2
Mus musculus [22] = experiment: Induction of osteogenesis in BALB/c mouse model of drill hole defect at femur mid-diaphysis assessed as increase in RUNX2 mRNA level at 5 to 10 mg/kg, po for 12 days by qPCR analysis; format: functional, organism-based; conditions: dose 5-10 mg/kg, time 12.0 day
Mus musculus [23] = experiment: Induction of osteogenesis in BALB/c mouse model of drill hole defect at femur mid-diaphysis assessed as increase in fracture healing at 1 to 10 mg/kg, po for 12 days by micro-CT analysis; format: functional, organism-based; conditions: dose 1-10 mg/kg, time 12.0 day; in short: as §5
[24] = Clearance in BALB/c mouse at 5 mg/kg, po measured for 0.83 to 24 hrs by LC-MS/MS analysis; format: ADME, organism-based; conditions: in vivo, time 0.83-24 hrs
[25] = Stability in SIF assessed as compound remaining measured upto 6 hrs by RP-UHPLC analysis; format: ADME; conditions: simulated intestinal fluid (SIF), read-out: Stability
[26] = Stability in SPF assessed as compound remaining measured upto 6 hrs by RP-UHPLC analysis; format: physicochemical; conditions: read-out: Stability
Mus musculus [27] = experiment: Induction of osteogenesis in BALB/c mouse model of drill hole defect at femur mid-diaphysis assessed as increase in bone volume/tissue volume fraction at 5 to 10 mg/kg, po for 12 days by micro-CT analysis; format: functional, organism-based; conditions: dose 5-10 mg/kg, time 12.0 day; in short: as §5
Calvarial osteoblast [28] = experiment: Induction of osteogenesis in BALB/c mouse calvarial osteoblast cells using PNPP as substrate assessed as increase in ALP activity at 0.001 to 1000 nM measured after 48 hrs by spectrophotometry; format: functional, cell-based; conditions: Calvaria, dose 0.001-1000 nM
In short: (§6)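 Neonatal BALB/c calvarial osteoblasts, 2 × 10³ cells per well, adhered 24 h, then exposed to compounds (1 pM to 1 μM range) in osteoblast differentiation medium for 48 h. Cells frozen overnight at −80 or −20 °C, thawed at 37 °C to expose ectoenzyme; p-nitrophenyl phosphate added and ALP activity read at 405 nm. Untreated cells as control.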

Mus musculus [29] = experiment: Induction of osteogenesis in BALB/c mouse model of drill hole defect at femur mid-diaphysis assessed as increase in callus formation at 1 to 10 mg/kg, po for 12 days by micro-CT analysis; format: functional, organism-based; conditions: dose 1-10 mg/kg, time 12.0 day; in short: as §5
Calvarial osteoblast [30] = experiment: Induction of osteogenesis in BALB/c mouse calvarial osteoblast cells assessed as increase in BMP2 level at 1 to 100 pM incubated for 48 hrs by Western blot analysis; format: functional, cell-based; conditions: Calvaria, dose 1-100 pM; in short: as §4
Mus musculus [31] = experiment: Induction of osteogenesis in BALB/c mouse model of drill hole defect at femur mid-diaphysis assessed as increase in trabecular number at 5 mg/kg, po for 12 days by micro-CT analysis; format: functional, organism-based; conditions: time 12.0 day; in short: as §5
Mus musculus [32] = experiment: Induction of osteogenesis in BALB/c mouse model of drill hole defect at femur mid-diaphysis assessed as increase in BMP2 mRNA level at 5 to 10 mg/kg, po for 12 days by qPCR analysis; format: functional, organism-based; conditions: dose 5-10 mg/kg, time 12.0 day
Calvarial osteoblast [33] = experiment: Induction of cell proliferation of BALB/c mouse calvarial osteoblast cells at 0.1 nM incubated for 48 hrs by MTT assay relative to control; format: functional, Calvaria; in short: as §3
Mus musculus [34] = experiment: Induction of osteogenesis in BALB/c mouse model of drill hole defect at femur mid-diaphysis assessed as increase in calcein binding at fracture site at 5 mg/kg, po for 12 days by confocal microscopy; format: functional, organism-based; conditions: time 12.0 day
In short: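 Femur drill-hole model in female BALB/c mice, oral dosing 1–10 mg kg⁻¹ for 12 days from the day after injury. Calcein 20 mg kg⁻¹ in saline given i.p. 24 h before autopsy; undecalcified drill-hole region embedded in acrylic, 50 μm sections cut, and calcein intensity at the fracture site quantified.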

[35] = MRT in BALB/c mouse at 5 mg/kg, po measured for 0.83 to 24 hrs by LC-MS/MS analysis; format: ADME, organism-based; conditions: in vivo, time 0.83-24 hrs
Calvarial osteoblast [36] = experiment: Induction of osteogenesis in BALB/c mouse calvarial osteoblast cells using PNPP as substrate assessed as increase in ALP activity at 0.1 to 10 nM measured after 48 hrs by spectrophotometry; format: functional, cell-based; conditions: Calvaria, dose 0.1-10 nM; in short: as §6

CCCCCC(=O)Nc1nc(-c2ccc(Br)cc2)c(Br)c(-c2cc(OC)c(OC)cc2OC)n1
AUC [1]: 6.18006 ng·h/mL
remaining at 6 h [2]: > 50%
Activity (Calvarial osteoblast [3]): Active
Activity [4]: ~40%
Activity (Calvarial osteoblast [5]): ~32%
Activity (Mus musculus [6]): Active
Activity (Calvarial osteoblast [7]): ~23%
Activity (Calvarial osteoblast [8]): Active
half-life [9]: 12.4 h
Activity (Calvarial osteoblast [10]): Active
Activity (Calvarial osteoblast [11]): Non-Toxic
Activity (Calvarial osteoblast [12]): Active
remaining at 6 h [13]: > 85%
Vd [14]: 2113.99 L/kg
Cmax [15]: 0.83 ng/mL
Activity (Calvarial osteoblast [16]): Active
Activity (Mus musculus [17]): Active
Activity (Mus musculus [18]): Active
Activity (Calvarial osteoblast [19]): Active
Tmax [20]: 0.83 h
Activity [21]: ~39%
Activity (Mus musculus [22]): Active
Activity (Mus musculus [23]): Active
CL [24]: 1964 mL/min/kg
remaining at 6 h [25]: > 50%
remaining at 6 h [26]: > 85%
Activity (Mus musculus [27]): Active
Activity (Calvarial osteoblast [28]): Active
Activity (Mus musculus [29]): Active
Activity (Calvarial osteoblast [30]): Active
Activity (Mus musculus [31]): Active
Activity (Mus musculus [32]): Active
Activity (Calvarial osteoblast [33]): ~31%
Activity (Mus musculus [34]): Active
MRT [35]: 18.1 h

COc1cc(OC)c(-c2cc(-c3ccc(Br)cc3)nc(N)n2)cc1OC
Activity (Calvarial osteoblast [36]): Active
Activity (Calvarial osteoblast [11]): Non-Toxic
Activity [21]: ~23%
Activity (Calvarial osteoblast [33]): ~30%

COc1cc(OC)c(-c2cc(-c3ccc(Cl)cc3)nc(N)n2)cc1OC
Activity (Calvarial osteoblast [36]): Active
Activity (Calvarial osteoblast [11]): Non-Toxic
